ChEMBL document CHEMBL2424582, “Structure-kinetic relationships--an overlooked parameter in hit-to-lead optimization: a case of cyclopentylamines as chemokine receptor 2 antagonists” (J Med Chem, 2013)

Assays:
[1] = molecular target: T1, C-C chemokine receptor type 2 (Homo sapiens, UniProt P41597); assay: Displacement of [125I]-CCL2 from human CCR2 receptor expressed in human U2OS cell membrane at 1 uM relative to control; format: cell membranes
Summary of the method: (§1)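 Membranes from U2OS cells stably expressing human CCR2 were used in a ¹²⁵I-CCL2 displacement binding assay. The cells were grown at 37 °C, 5% CO₂ in McCoy's 5a with 10% FCS plus G418, hygromycin and zeocin selection. Ki was derived from IC₅₀ by the Cheng–Prusoff equation. Weak binders are reported as percent displacement at 1 μM. n = 3.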
Target sequence in this assay (P41597 whole entry, looked up): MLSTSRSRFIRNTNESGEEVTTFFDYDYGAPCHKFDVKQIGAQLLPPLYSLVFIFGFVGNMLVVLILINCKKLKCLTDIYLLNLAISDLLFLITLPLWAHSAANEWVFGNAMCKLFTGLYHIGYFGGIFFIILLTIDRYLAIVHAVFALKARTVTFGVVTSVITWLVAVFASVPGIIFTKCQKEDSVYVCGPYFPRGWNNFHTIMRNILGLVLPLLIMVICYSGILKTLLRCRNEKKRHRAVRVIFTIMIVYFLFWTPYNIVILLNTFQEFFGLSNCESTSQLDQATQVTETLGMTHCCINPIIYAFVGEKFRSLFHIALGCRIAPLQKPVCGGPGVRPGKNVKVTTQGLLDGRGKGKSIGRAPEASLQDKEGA

[2] = molecular target: T1, C-C chemokine receptor type 2; assay: Displacement of [3H]INCB3344 from human CCR2 receptor expressed in human U2OS cell membrane assessed as residence time
Target sequence in this assay (P41597 whole entry, looked up): as above

[3] = molecular target: T1, C-C chemokine receptor type 2; assay: Displacement of [3H]INCB3344 from human CCR2 receptor expressed in human U2OS cell membrane assessed as kinetic rate index at Ki by dual-point competition association assay relative to control
Target sequence in this assay (P41597 whole entry, looked up): as above

[4] = molecular target: T1, C-C chemokine receptor type 2; assay: Displacement of [125I]-CCL2 from human CCR2 receptor expressed in human U2OS cell membranes; summary of the method: as §1
Target sequence in this assay (P41597 whole entry): as the sequence (P41597 whole entry, looked up) above

Row | inhibition [1] | TIME [2] | Ratio [3] | Ki [4] | Compound
1 | 30% |  |  |  | CC(C)[C@]1(C(=O)NCc2cc(C(F)(F)F)cc(C(F)(F)F)c2)CC[C@@H](NC2CCc3cc(F)ccc32)C1 (some centres undefined)
2 |  | 2.25 h |  |  | CC(C)[C@]1(C(=O)NCc2cc(C(F)(F)F)cc(C(F)(F)F)c2)CC[C@@H](NC2CCc3cc(Br)ccc32)C1 (single isomer, unassigned; diastereomer 1) [listing 1 of 2 here]
3 |  |  | 0.8 | 55 nM | Cc1ccc2c(c1)C(N[C@@H]1CC[C@@](C(=O)NCc3cc(C(F)(F)F)cc(C(F)(F)F)c3)(C(C)C)C1)CC2 (some centres undefined)
4 |  |  | 0.6 | 6.3 nM | CC(C)[C@]1(C(=O)NCc2cc(C(F)(F)F)cc(C(F)(F)F)c2)CC[C@@H](NC2CCc3cc4c(cc32)OCO4)C1 (some centres undefined)
5 |  | 1.28 h |  |  | CC(C)[C@]1(C(=O)NCc2cc(C(F)(F)F)cc(C(F)(F)F)c2)CC[C@@H](NC2CCc3cc(Br)ccc32)C1 (stereo in doubt; 22b) [listing 1 of 2 here]
6 |  |  | 0.7 | 3.9 nM | COc1cc2c(cc1OC)C(N[C@@H]1CC[C@@](C(=O)NCc3cc(C(F)(F)F)cc(C(F)(F)F)c3)(C(C)C)C1)CC2 (some centres undefined)
7 |  |  | 0.6 | 6.1 nM | COc1ccc2c(c1)CCC2N[C@@H]1CC[C@@](C(=O)NCc2cc(C(F)(F)F)cc(C(F)(F)F)c2)(C(C)C)C1 (some centres undefined)
8 | 26% |  |  |  | Cc1cccc2c1CCC2N[C@@H]1CC[C@@](C(=O)NCc2cc(C(F)(F)F)cc(C(F)(F)F)c2)(C(C)C)C1 (some centres undefined)
9 | 48% |  |  |  | CC(C)[C@]1(C(=O)NCc2cc(C(F)(F)F)cc(C(F)(F)F)c2)CC[C@@H](NC2CCCc3c(Br)cccc32)C1 (some centres undefined)
10 |  |  | 0.7 | 29 nM | CC(C)[C@]1(C(=O)NCc2cc(C(F)(F)F)cc(C(F)(F)F)c2)CC[C@@H](NC2CCc3cc(O)ccc32)C1 (some centres undefined)
11 |  |  |  | 437 nM | CC(C)[C@]1(C(=O)NCc2cc(C(F)(F)F)cc(C(F)(F)F)c2)CC[C@@H](NCc2ccccc2)C1
12 |  | 0.0317 h |  | 110 nM | CC(C)[C@]1(C(=O)NCc2cc(C(F)(F)F)cc(C(F)(F)F)c2)CC[C@@H](NC2CCCCC2)C1
13 |  | 1.57 h | 1.1 |  | CC(C)[C@]1(C(=O)NCc2cc(C(F)(F)F)cc(C(F)(F)F)c2)CC[C@@H](NC2CCc3cc(Br)ccc32)C1 (mixture of isomers) [listing 1 of 2 here]
14 |  | 0.04 h |  | 6.8 nM | CC(C)[C@]1(C(=O)NCc2cc(C(F)(F)F)cc(C(F)(F)F)c2)CC[C@@H](NC2CCOCC2)C1
15 |  |  | 0.8 | 70 nM | CC(C)[C@]1(C(=O)NCc2cc(C(F)(F)F)cc(C(F)(F)F)c2)CC[C@@H](NC2CCc3c(C#N)cccc32)C1 (some centres undefined)
16 |  |  | 0.8 | 35 nM | CC(C)[C@]1(C(=O)NCc2cc(C(F)(F)F)cc(C(F)(F)F)c2)CC[C@@H](NC2CCCc3c(O)cccc32)C1 (some centres undefined)
17 | 0% |  |  |  | CC(C)[C@]1(C(=O)NCc2cc(C(F)(F)F)cc(C(F)(F)F)c2)CC[C@@H](NC2CCCc3c(C(=O)O)cccc32)C1 (some centres undefined)

Row | inhibition [1] | TIME [2] | Ratio [3] | Ki [4] | Compound
18 |  |  |  | 130 nM | COc1ccc2c(c1OC)CCC2N[C@@H]1CC[C@@](C(=O)NCc2cc(C(F)(F)F)cc(C(F)(F)F)c2)(C(C)C)C1 (some centres undefined)
19 |  |  |  | 3.6 nM | CC(C)[C@]1(C(=O)NCc2cc(C(F)(F)F)cc(C(F)(F)F)c2)CC[C@@H](NC2CCc3cc(Br)ccc32)C1 (single isomer, unassigned; diastereomer 1) [listing 2 of 2 here]
20 |  | 0.158 h | 0.7 | 50 nM | CC(C)[C@]1(C(=O)NCc2cc(C(F)(F)F)cc(C(F)(F)F)c2)CC[C@@H](NC2CCc3ccccc32)C1 (some centres undefined)
21 |  |  |  | 134 nM | CC(C)[C@]1(C(=O)NCc2cc(C(F)(F)F)cc(C(F)(F)F)c2)CC[C@@H](NCCCc2ccccc2)C1
22 | 30% |  |  |  | COc1cccc2c1CCC2N[C@@H]1CC[C@@](C(=O)NCc2cc(C(F)(F)F)cc(C(F)(F)F)c2)(C(C)C)C1 (some centres undefined)
23 |  |  | 0.6 | 86 nM | CC(C)[C@]1(C(=O)NCc2cc(C(F)(F)F)cc(C(F)(F)F)c2)CC[C@@H](NC2CCc3c(O)cccc32)C1 (some centres undefined)
24 |  |  | 0.8 | 43 nM | CC(C)[C@]1(C(=O)NCc2cc(C(F)(F)F)cc(C(F)(F)F)c2)CC[C@@H](NC2CCc3c(N)cccc32)C1 (some centres undefined)
25 |  | 0.0717 h |  | 31 nM | CC(C)[C@]1(C(=O)NCc2cc(C(F)(F)F)cc(C(F)(F)F)c2)CC[C@@H](NC2CCSCC2)C1
26 |  |  |  | 2400 nM | CC(C)[C@]1(C(=O)NCc2cc(C(F)(F)F)cc(C(F)(F)F)c2)CC[C@@H](NCCc2ccccc2)C1
27 |  | 0.0933 h | 0.6 | 33 nM | CC(C)[C@]1(C(=O)NCc2cc(C(F)(F)F)cc(C(F)(F)F)c2)CC[C@@H](NC2CCCc3ccccc32)C1 (some centres undefined)
28 | 28% |  |  |  | CC(C)[C@]1(C(=O)NCc2cc(C(F)(F)F)cc(C(F)(F)F)c2)CC[C@@H](NC2CCc3ccc(Cl)cc32)C1 (some centres undefined)
29 |  |  |  | 289 nM | CC(C)[C@]1(C(=O)NCc2cc(C(F)(F)F)cc(C(F)(F)F)c2)CC[C@@H](NC2CCc3cc(Br)ccc32)C1 (stereo in doubt; 22b) [listing 2 of 2 here]
30 |  |  |  | 7.2 nM | CC(C)[C@]1(C(=O)NCc2cc(C(F)(F)F)cc(C(F)(F)F)c2)CC[C@@H](NC2CCc3cc(Br)ccc32)C1 (mixture of isomers) [listing 2 of 2 here]
31 |  |  | 0.6 | 54 nM | CC(C)[C@]1(C(=O)NCc2cc(C(F)(F)F)cc(C(F)(F)F)c2)CC[C@@H](NC2CCc3ccc(C#N)cc32)C1 (some centres undefined)
32 |  |  | 0.7 | 27 nM | COc1cccc2c1CCCC2N[C@@H]1CC[C@@](C(=O)NCc2cc(C(F)(F)F)cc(C(F)(F)F)c2)(C(C)C)C1 (some centres undefined)
33 |  | 0.933 h | 1.1 | 18 nM | CC(C)[C@]1(C(=O)NCc2cc(C(F)(F)F)cc(C(F)(F)F)c2)CC[C@@H](NC2CCc3cc(Cl)ccc32)C1 (some centres undefined)
